{"data": "Measurements gathered from unrelated publications", "target": "Hormonally up-regulated neu tumor-associated kinase (HUNK, Homo sapiens, UniProt P57058)", "Sequence (P57058 1-714, as in one of the studies)": "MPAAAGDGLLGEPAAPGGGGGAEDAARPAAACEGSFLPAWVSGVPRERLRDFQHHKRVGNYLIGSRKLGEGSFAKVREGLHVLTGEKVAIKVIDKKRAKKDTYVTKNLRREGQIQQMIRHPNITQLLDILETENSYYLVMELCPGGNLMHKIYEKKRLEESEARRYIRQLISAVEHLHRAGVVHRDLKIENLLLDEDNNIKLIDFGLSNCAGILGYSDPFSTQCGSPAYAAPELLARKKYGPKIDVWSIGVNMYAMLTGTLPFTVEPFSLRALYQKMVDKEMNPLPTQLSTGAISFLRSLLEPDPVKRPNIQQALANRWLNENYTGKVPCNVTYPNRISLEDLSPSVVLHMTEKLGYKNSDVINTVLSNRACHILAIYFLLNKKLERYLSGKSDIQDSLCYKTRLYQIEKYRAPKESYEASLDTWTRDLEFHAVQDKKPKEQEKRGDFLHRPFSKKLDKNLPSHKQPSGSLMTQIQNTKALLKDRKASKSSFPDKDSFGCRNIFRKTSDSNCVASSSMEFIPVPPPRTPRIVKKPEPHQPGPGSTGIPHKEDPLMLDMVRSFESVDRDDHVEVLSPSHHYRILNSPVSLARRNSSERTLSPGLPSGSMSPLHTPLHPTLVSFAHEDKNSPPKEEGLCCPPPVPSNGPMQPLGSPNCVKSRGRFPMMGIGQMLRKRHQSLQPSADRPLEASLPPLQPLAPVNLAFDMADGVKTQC", "note": "Lines come from different studies, so protocols differ."}
{"Compound": "F[C@@H]1CCN(c2nccc(-c3cnn4ncccc34)n2)C1", "test": "binding", "conditions": "1 µM", "remaining binding": "0%"}
{"Compound": "O=C(NCC1CCOCC1)c1n[nH]cc1NC(=O)c1c(F)cccc1F", "test": "binding, competition with immobilised ligand", "conditions": "1 µM", "remaining binding": "100%"}
{"Compound": "CCC(=O)N[C@H]1CC[C@@H](C(=O)N(C)c2ccc(-c3nc4ccccc4o3)cc2)C1", "test": "cell-free assay, competition with immobilised ligand", "conditions": "1 µM", "remaining binding": "100%"}
{"Compound": "CCN1CCN(Cc2ccc(C(=O)Nc3ccc(C)c(Oc4ccc5c(c4)CC(=O)N5)c3)cc2C(F)(F)F)CC1", "test": "binding, competition with immobilised ligand", "conditions": "1 µM", "remaining binding": "100%"}
{"Compound": "CN(C)c1nccc(-c2cnn3ncccc23)n1", "test": "binding", "conditions": "1 µM", "remaining binding": "100%"}
{"Compound": "O=C(O)c1cc(-c2ccc(C3CCNCC3)cc2)c2ccc(-c3ccc(C(F)(F)F)cc3)cc2c1", "test": "cell-free assay, competition with immobilised ligand", "conditions": "1 µM", "remaining binding": "100%"}
{"Compound": "c1cncc(-c2cccc(Nc3nccc(NC4CCCCC4)n3)c2)c1", "test": "binding, competition with immobilised ligand", "conditions": "10 µM", "remaining binding": "100%"}
{"Compound": "O=C(NCCCN1CCOCC1)c1ccc(Nc2nccc(-c3cc4ccccc4s3)n2)cc1", "test": "binding, competition with immobilised ligand", "conditions": "1 µM", "remaining binding": "100%"}
{"Compound": "CN(C)c1nccc(-c2cnc3ncccn23)n1", "test": "binding", "conditions": "1 µM", "remaining binding": "83%"}
{"Compound": "COc1ncc2cc3ccccc3nc2c1C#N", "test": "cell-free assay, competition with immobilised ligand", "conditions": "5 µM", "remaining binding": "100%"}
{"Compound": "N[C@@H]1CCN(c2nccc(-c3cnn4ncccc34)n2)C1", "test": "binding", "conditions": "1 µM", "remaining binding": "100%"}
{"Compound": "Cc1nc(N2CC[C@@H](O)C2)ncc1-c1cc(C(F)(F)F)cc2[nH]ncc12", "test": "binding, competition with immobilised ligand", "conditions": "1 µM", "remaining binding": "100%"}
{"Compound": "CNC(=O)[C@@H]1CC[C@@H](n2c(-c3ccc4cnccc4c3)nc3ccc(C(=O)NCc4cccc(C(N)=O)c4)cc32)C1", "test": "binding, competition with immobilised ligand", "conditions": "1 µM", "remaining binding": "100%"}
{"Compound": "O=C(NCCCN1CCOCC1)c1ccc(Nc2ncc(Cl)c(-c3ccc(Cl)s3)n2)cc1", "test": "binding, competition with immobilised ligand", "conditions": "1 µM", "remaining binding": "100%"}
{"Compound": "NS(=O)(=O)c1cc(NC(=O)Cc2ccccc2)ccc1Oc1cccc(Cl)c1", "test": "cell-free assay, competition with immobilised ligand", "conditions": "1 µM", "remaining binding": "84%"}
{"Compound": "CN(C)c1ncc(F)c(-c2cnn3ncccc23)n1", "test": "binding", "conditions": "1 µM", "remaining binding": "100%"}
{"Compound": "CSc1cccnc1N1CCN(Cc2nc3ccccc3[nH]2)CC1", "test": "cell-free assay, competition with immobilised ligand", "conditions": "1 µM", "remaining binding": "100%"}
{"Compound": "Cc1cnc(Nc2ccc(C(=O)N3CCC(N4CCCC4)CC3)cc2)nc1-c1cc2ccccc2s1", "test": "binding, competition with immobilised ligand", "conditions": "1 µM", "remaining binding": "100%"}
{"Compound": "C[C@H]1CCN(c2nccc(-c3cnn4ncccc34)n2)C1", "test": "binding", "conditions": "1 µM", "remaining binding": "100%"}
{"Compound": "Cc1cc(C)c(-n2ccn3nc(-c4cccnc4)cc23)cc1NC(=O)c1cc(C#N)cc(S(F)(F)(F)(F)F)c1", "test": "cell-free assay, competition with immobilised ligand", "conditions": "0.1 µM", "remaining binding": "83%"}
{"Compound": "COc1ccnn2ncc(-c3ccnc(N(C)C)n3)c12", "test": "binding", "conditions": "1 µM", "remaining binding": "100%"}
{"Compound": "CNC(=O)Nc1ccc2c(c1)CC[C@@]21OC(=O)N(CC(=O)N(Cc2ccc(F)cc2)[C@@H](C)C(F)(F)F)C1=O", "test": "cell-free assay, competition with immobilised ligand", "conditions": "1 µM", "remaining binding": "100%"}
